Measured values as given in ChEMBL document CHEMBL4043202, “Synthesis, pH dependent, plasma and enzymatic stability of bergenin prodrugs for potential use against rheumatoid arthritis” (Bioorg Med Chem, 2017).
Converted amounts (≈) assume the structure as drawn.

Legend:
[1] = Stability in pH 1.2 SGF assessed as compound remaining level at 120 mg/mL incubated for 24 hrs at 37 degC by HPLC method
In short: (§1)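 SGF (pH 1.2) and SIF (pH 6.8) were prepared per USP 2000. Compound was incubated at 37 °C and sampled at 0 and 24 h. Samples were quenched with ice-cold acetonitrile and centrifuged. Prodrug and bergenin were measured by compound-specific isocratic RP-C8 HPLC-UV. Each analysis in triplicate.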

[2] = Stability in pH 4.0 phosphate buffer assessed as compound remaining level at […] incubated for 24 hrs at 37 degC by HPLC method; format: physicochemical; conditions: for remaining at 24 h: pH 4.0 phosphate buffer, pH 4, read-out: Stability
[3] = Distribution coefficient, log D of the compound in PBS/n-octanol at pH 7.4 at 25 degC by HPLC method; format: physicochemical
In short: (§2)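 Miniaturised shake-flask method: water/n-octanol for log P and PBS pH 7.4/n-octanol for log D, at 25 °C. Tubes were shaken overnight at 500 rpm and centrifuged at 16000 RCF for 20 min to separate the phases. Compound in each phase was quantified by reversed-phase C18 HPLC with the column at 37 °C. Run in triplicate.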

[4] = Partition coefficient, log P of the compound in water/n-octanol at pH 7.4 at 25 degC by HPLC method; format: physicochemical; in short: as §2
[5] = Stability in pH 6.8 SIF assessed as compound remaining level at 120 mg/mL incubated for 24 hrs at 37 degC by HPLC method; in short: as §1
[6] = Solubility in water; format: physicochemical
[7] = Partition coefficient, log P of the compound; format: physicochemical; conditions: octanol/water; in short: as §2
[8] = Solubility in pH 3.0 buffer; format: physicochemical
Interleukin-6 = Interleukin-6 (Homo sapiens, UniProt P05231); assay: Inhibition of IL6 (unknown origin)
[9] = Solubility in pH 1.0 buffer; format: physicochemical
Tumor necrosis factor = Tumor necrosis factor (Homo sapiens, UniProt P01375); assay: Inhibition of TNFalpha (unknown origin)
[10] = Solubility in pH 5.0 buffer; format: physicochemical
[11] = Partition coefficient, log P of the compound in water/n-octanol at 25 degC by HPLC method; conditions: pH 7.4

Chain of Interleukin-6 (P05231 whole entry): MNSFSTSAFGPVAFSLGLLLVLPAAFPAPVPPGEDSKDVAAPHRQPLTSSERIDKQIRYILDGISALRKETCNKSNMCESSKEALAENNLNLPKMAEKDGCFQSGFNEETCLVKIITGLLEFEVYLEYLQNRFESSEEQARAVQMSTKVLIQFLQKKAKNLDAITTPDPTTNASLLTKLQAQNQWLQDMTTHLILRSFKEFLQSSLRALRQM
Chain of Tumor necrosis factor (P01375 whole entry): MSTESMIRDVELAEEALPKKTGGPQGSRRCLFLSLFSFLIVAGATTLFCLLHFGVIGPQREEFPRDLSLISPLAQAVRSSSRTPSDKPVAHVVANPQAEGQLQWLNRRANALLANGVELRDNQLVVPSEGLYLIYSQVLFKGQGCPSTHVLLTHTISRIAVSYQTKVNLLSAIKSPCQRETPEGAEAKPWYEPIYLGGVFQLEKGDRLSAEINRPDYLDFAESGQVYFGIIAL

Structure (SMILES) | Stability [1] [%] | remaining at 24 h [2] [%] | logD [3] | logP [4] | Stability [5] [%] | further results
COc1c(OC(=O)c2ccc(C(C)(C)C)cc2)cc2c(c1OC(=O)c1ccc(C(C)(C)C)cc1)[C@@H]1O[C@H](COC(=O)c3ccc(C(C)(C)C)cc3)[C@@H](OC(=O)c3ccc(C(C)(C)C)cc3)[C@H](OC(=O)c3ccc(C(C)(C)C)cc3)[C@H]1OC2=O | 109 | 104 | 0.162 | 0.771 | 86.1 | –
COc1c(OC(=O)c2ccccc2)cc2c(c1OC(=O)c1ccccc1)[C@@H]1O[C@H](COC(=O)c3ccccc3)[C@@H](O)[C@H](O)[C@H]1OC2=O | – | – | 1.77 | 2.553 | – | –
CCCCCCCC(=O)OC[C@H]1O[C@H]2c3c(cc(OC(=O)CCCCCCC)c(OC)c3OC(=O)CCCCCCC)C(=O)O[C@@H]2[C@@H](OC(=O)CCCCCCC)[C@@H]1OC(=O)CCCCCCC | – | – | 6.11 | 6.011 | – | –
COc1c(OC(C)=O)cc2c(c1OC(C)=O)[C@@H]1O[C@H](COC(C)=O)[C@@H](OC(C)=O)[C@H](O)[C@H]1OC2=O | 92.3 | – | 0.429 | 1.181 | 41.8 | Stability ([2]; buffer, pH 4, 24 h): 122.03%
CCCOc1cc2c(c(OCCC)c1OC)[C@@H]1O[C@H](CO)[C@@H](O)[C@H](O)[C@H]1OC2=O | – | – | 1.51 | 1.655 | – | –
COc1c(O)cc2c(c1O)[C@@H]1O[C@H](COC(=O)c3ccc([N+](=O)[O-])cc3)[C@@H](O)[C@H](O)[C@H]1OC2=O | – | – | 1.53 | 1.563 | – | –
COc1c(OC(=O)c2ccc([N+](=O)[O-])cc2)cc2c(c1O)[C@@H]1O[C@H](COC(=O)c3ccc([N+](=O)[O-])cc3)[C@@H](O)[C@H](O)[C@H]1OC2=O | 91.6 | 45 | 2.65 | 2.508 | 59.5 | –
CCCCCC(=O)OC[C@H]1O[C@H]2c3c(cc(OC(=O)CCCCC)c(OC)c3OC(=O)CCCCC)C(=O)O[C@@H]2[C@@H](OC(=O)CCCCC)[C@@H]1OC(=O)CCCCC | – | – | 6.06 | 5.967 | – | –
COc1c(OC(=O)c2c(F)cccc2F)cc2c(c1O)[C@@H]1O[C@H](COC(=O)c3c(F)cccc3F)[C@@H](O)[C@H](O)[C@H]1OC2=O | – | – | 1.86 | 1.801 | – | –
Nc1ncn([C@@H]2O[C@H](CO)[C@@H](O)[C@H]2O)c(=O)n1 [AZACITIDINE] | – | – | – | – | – | solubility [6]: 89000 µg/mL (≈ 364 mM); logP [7]: -3.1
COc1c(OC(=O)CC(C)C)cc2c(c1OC(=O)CC(C)C)[C@@H]1O[C@H](COC(=O)CC(C)C)[C@@H](OC(=O)CC(C)C)[C@H](OC(=O)CC(C)C)[C@H]1OC2=O | – | – | 6.45 | 6.358 | – | –
COc1c(OC(C)=O)cc2c(c1OC(C)=O)[C@@H]1O[C@H](COC(C)=O)[C@@H](OC(C)=O)[C@H](OC(C)=O)[C@H]1OC2=O [BERGENIN PENTAACETATE] | 99.1 | 119 | 0.516 | 1.155 | 100 | –
COc1c(OC(=O)c2c(Cl)cc(Cl)cc2Cl)cc2c(c1O)[C@@H]1O[C@H](COC(=O)c3c(Cl)cc(Cl)cc3Cl)[C@@H](O)[C@H](O)[C@H]1OC2=O | 86.5 | 76 | 3.89 | 3.693 | 87.5 | –
COc1c(OC(C)=O)cc2c(c1O)[C@@H]1O[C@H](COC(C)=O)[C@@H](O)[C@H](O)[C@H]1OC2=O | – | – | -1.06 | -0.494 | – | –
COc1c(O)cc2c(c1O)[C@@H]1O[C@H](CO)[C@@H](O)[C@H](O)[C@H]1OC2=O [BERGENIN] | 111 | 102 | -0.947 | -0.555 | 101 | solubility [6]: > 1000 µg/mL; solubility [8]: 1080 µg/mL (≈ 3.29 mM); IC50 (Interleukin-6): 0.208 µM; solubility [9]: 1290 µg/mL (≈ 3.93 mM); IC50 (Tumor necrosis factor): 12.5 µM; solubility [10]: 1220 µg/mL (≈ 3.72 mM); logP [7]: -1.06
COc1c(OC(=O)c2ccc(C(C)(C)C)cc2)cc2c(c1OC(=O)c1ccc(C(C)(C)C)cc1)[C@@H]1O[C@H](COC(=O)c3ccc(C(C)(C)C)cc3)[C@@H](O)[C@H](O)[C@H]1OC2=O | 106 | 95 | 0.552 | 0.599 | 93.5 | –
COc1c(OC(=O)c2ccccc2C)cc2c(c1OC(=O)c1ccccc1C)[C@@H]1O[C@H](COC(=O)c3ccccc3C)[C@@H](OC(=O)c3ccccc3C)[C@H](O)[C@H]1OC2=O | – | – | 1.61 | 1.751 | – | –
COc1c(OCc2ccccc2)cc2c(c1OCc1ccccc1)[C@@H]1O[C@H](CO)[C@@H](O)[C@H](O)[C@H]1OC2=O | 68.8 | 52.4 | 1.98 | – | 90.5 | logP [11]: 1.965
CCCCOc1cc2c(c(OCCCC)c1OC)[C@@H]1O[C@H](CO)[C@@H](O)[C@H](O)[C@H]1OC2=O | – | – | 2.83 | – | – | logP [11]: 2.495
